Measured values taken from ChEMBL document CHEMBL4342513, “Implementation of the CYP Index for the Design of Selective Tryptophan-2,3-dioxygenase Inhibitors” (ACS Med Chem Lett, 2020).

How the values were obtained:
[1] = target: T1, Tryptophan 2,3-dioxygenase (Homo sapiens, UniProt P48775); assay: Inhibition of TDO (unknown origin)
Homo sapiens [2] = species on record: Homo sapiens; assay: Selectivity index, ratio of EC50 for inhibition of IDO1 in human A172 cells in presence of IFNgamma to EC50 for inhibition of TDO in human SW48 cells; format: cell-based
[3] = Clearance in rat liver microsomes; format: ADME, Microsome
Outline: (§1)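 Clearance was measured in liver microsome incubations from human, rat and mouse. It is expressed as scaled clearance in mL/min/kg.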

[4] = target: Indoleamine 2,3-dioxygenase 1 (Homo sapiens, UniProt P14902); assay: Inhibition of IDO1 in human A172 cells after 24 hrs in presence of IFNgamma by NFK green reagent based assay; format: cell-based
Chain of Indoleamine 2,3-dioxygenase 1 (P14902 whole entry): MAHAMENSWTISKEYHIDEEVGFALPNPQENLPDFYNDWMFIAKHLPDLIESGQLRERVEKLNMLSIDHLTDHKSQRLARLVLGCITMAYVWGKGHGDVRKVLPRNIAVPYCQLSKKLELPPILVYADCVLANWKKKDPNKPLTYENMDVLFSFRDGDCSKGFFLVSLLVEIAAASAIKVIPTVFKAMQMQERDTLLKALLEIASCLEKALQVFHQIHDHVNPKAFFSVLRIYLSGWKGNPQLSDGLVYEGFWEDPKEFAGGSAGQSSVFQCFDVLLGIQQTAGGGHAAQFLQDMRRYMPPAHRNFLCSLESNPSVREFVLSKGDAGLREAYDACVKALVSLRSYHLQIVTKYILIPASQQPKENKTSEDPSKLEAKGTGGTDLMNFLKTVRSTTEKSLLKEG

[5] = target: T1, Tryptophan 2,3-dioxygenase; assay: Inhibition of TDO in human SW48 cells after 24 hrs by NFK green reagent based assay; format: cell-based
[6] = Lipophilicity, log D of compound at pH 7.4; format: physicochemical; conditions: buffer
[7] = Clearance in mouse liver microsomes; format: ADME, Microsome; outline: as §1
[8] = Clearance in human liver microsomes; format: ADME, Microsome; outline: as §1
[9] = target: T1, Tryptophan 2,3-dioxygenase; assay: Inhibition of recombinant human TDO using L-tryptophan as substrate preincubated for 5 mins followed by substrate addition and measured after 15 mins by RapidFire-Mass spectrometry
Cytochrome P450 3A4 = Cytochrome P450 3A4 (Homo sapiens, UniProt P08684); assay: Inhibition of CYP3A4 (unknown origin); format: ADME
Chain of Cytochrome P450 3A4 (P08684 whole entry): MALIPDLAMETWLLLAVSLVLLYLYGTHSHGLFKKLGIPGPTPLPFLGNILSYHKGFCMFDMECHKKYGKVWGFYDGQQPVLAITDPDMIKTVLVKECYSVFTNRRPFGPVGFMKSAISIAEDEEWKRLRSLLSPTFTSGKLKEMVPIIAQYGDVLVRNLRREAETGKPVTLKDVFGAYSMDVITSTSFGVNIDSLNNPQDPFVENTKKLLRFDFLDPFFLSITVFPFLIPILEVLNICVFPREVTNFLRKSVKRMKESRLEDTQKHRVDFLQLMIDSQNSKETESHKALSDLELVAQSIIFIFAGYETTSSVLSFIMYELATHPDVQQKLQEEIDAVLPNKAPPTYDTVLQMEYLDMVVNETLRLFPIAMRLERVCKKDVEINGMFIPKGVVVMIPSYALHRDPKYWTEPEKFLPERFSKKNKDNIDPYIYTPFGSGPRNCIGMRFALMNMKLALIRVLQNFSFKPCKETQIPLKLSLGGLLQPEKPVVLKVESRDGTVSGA

Homo sapiens [10] = species on record: Homo sapiens; assay: Selectivity index, ratio of IC50 for inhibition of CYP3A4 (unknown origin) to EC50 for inhibition of EC50 for inhibition of TDO in human SW48 cells; format: cell-based
[11] = Apparent permeability across apical to basolateral side in MDCK cells; format: ADME, cell-based, Canis lupus familiaris; conditions: dog

T1 sequence (P48775 whole entry): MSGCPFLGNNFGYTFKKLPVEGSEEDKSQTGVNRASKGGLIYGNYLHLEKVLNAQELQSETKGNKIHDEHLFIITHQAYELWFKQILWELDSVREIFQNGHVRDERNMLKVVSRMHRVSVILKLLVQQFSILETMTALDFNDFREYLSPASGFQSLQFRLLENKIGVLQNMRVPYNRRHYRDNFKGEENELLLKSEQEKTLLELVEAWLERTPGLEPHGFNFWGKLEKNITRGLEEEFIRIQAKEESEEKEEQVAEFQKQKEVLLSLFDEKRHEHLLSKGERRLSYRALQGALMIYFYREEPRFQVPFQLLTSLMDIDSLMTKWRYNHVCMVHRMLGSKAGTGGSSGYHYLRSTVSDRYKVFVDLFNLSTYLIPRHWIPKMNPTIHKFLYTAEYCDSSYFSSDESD

| SMILES | IC50 [1] [nM] | CLhep predicted [3] [mL/min/kg] | EC50 [4] [nM] | EC50 [5] [nM] | logD [6] | CLhep predicted [7] [mL/min/kg] | CLhep predicted [8] [mL/min/kg] | IC50 [9] [nM] | EC50 [1] [nM] | IC50 (Cytochrome P450 3A4) [nM] | Papp A→B [11] [×10⁻⁶ cm/s] | Ratio EC50 (Homo sapiens [2]) | Ratio IC50/EC50 (Homo sapiens [10]) |
| --- | --- | --- | --- | --- | --- | --- | --- | --- | --- | --- | --- | --- | --- |
| O=C1CC(c2c[nH]c3ccc(F)cc23)C(=O)N1 (stereo not given) [PF-06840003] | > 10000 | – | – | – | – | – | – | – | – | – | – | – | – |
| c1ccc2c(c1)-c1cncn1[C@H]2C1CCCCC1 | – | 45 | – | – | 3.7 | 74 | 15 | – | – | – | – | 13 | – |
| O[C@H](C[C@H]1c2c(F)cccc2-c2cncn21)[C@H]1CC[C@H](O)CC1 [NAVOXIMOD] | – | – | – | – | – | – | – | – | 2000 | – | – | – | – |
| NC(=O)c1ccc2c(c1)[C@@H](O)[C@H]([C@H]1c3ccccc3-c3cncn31)CC2 | – | 26 | 2600 | 35 | – | 67 | 7.4 | – | – | 3600 | – | 74 | 100 |
| N#Cc1ccc2c(c1)[C@@H](O)[C@H]([C@H]1c3ccccc3-c3cncn31)CC2 | – | 44 | 690 | 60 | – | 79 | 14 | – | – | 3300 | 1.7 | 12 | 55 |
| CP(C)(=O)c1ccc2c(c1)[C@@H](O)[C@H]([C@H]1c3ccccc3-c3cncn31)CC2 | – | 19 | 10000 | 130 | – | 39 | < 3.9 | – | – | 1600 | – | 77 | 12 |
| CS(=O)(=O)c1ccc2c(c1)[C@@H](O)[C@H]([C@H]1c3ccccc3-c3cncn31)CC2 | – | 33 | 880 | 39 | – | 64 | 6.6 | – | – | 6000 | – | 23 | 150 |

The next lines start with results.

| IC50 [1] [nM] | CLhep predicted [3] [mL/min/kg] | EC50 [4] [nM] | EC50 [5] [nM] | logD [6] | CLhep predicted [7] [mL/min/kg] | CLhep predicted [8] [mL/min/kg] | IC50 [9] [nM] | EC50 [1] [nM] | IC50 (Cytochrome P450 3A4) [nM] | Papp A→B [11] [×10⁻⁶ cm/s] | SMILES | Ratio EC50 (Homo sapiens [2]) | Ratio IC50/EC50 (Homo sapiens [10]) |
| --- | --- | --- | --- | --- | --- | --- | --- | --- | --- | --- | --- | --- | --- |
| – | 35 | 2200 | 70 | 2.2 | 59 | 5 | – | – | – | – | O[C@@H]1CCC[C@H]1[C@H]1c2ccccc2-c2cncn21 | 31 | – |
| – | 27 | 1400 | 36 | 1.7 | 59 | 5.9 | – | – | – | – | O[C@@H]1CC[C@H]1[C@H]1c2ccccc2-c2cncn21 | 67 | – |
| – | – | – | – | – | – | – | 20 | – | – | – | OCCn1c2ccccc2c2cncn21 | – | – |
| – | – | – | – | – | – | – | > 25000 | – | – | – | OCCC1c2ccccc2-n2nncc21 (stereo not given) | – | – |
| – | – | – | – | – | – | – | 17000 | – | – | – | OCCn1c2ccccc2n2cnnc12 | – | – |
| – | – | 970 | 87 | 0.7 | – | – | – | – | > 10000 | – | CS(=O)(=O)N1CC[C@@H]([C@H]2c3ccccc3-c3cncn32)[C@H](O)C1 | 11 | > 120 |
| – | 42 | 670 | 62 | 3.9 | 75 | 16 | – | – | – | – | C[C@H]([C@H](O)C1CCCCC1)[C@H]1c2ccccc2-c2cncn21 | 11 | – |
| – | 37 | 720 | 50 | 2.7 | 62 | 9.7 | – | – | – | – | O[C@@H]1CCCC[C@H]1[C@H]1c2ccccc2-c2cncn21 | 14 | – |
| – | – | > 25000 | 3000 | 1.1 | – | – | – | – | – | – | CC(=O)N1CC[C@@H]([C@H]2c3ccccc3-c3cncn32)[C@H](O)C1 | > 8 | – |
| – | 45 | – | – | 2.8 | 80 | 18 | – | – | – | – | O[C@@H](C[C@H]1c2ccccc2-c2cncn21)C1CCCCC1 | – | – |
